Experimental data published in ChEMBL document CHEMBL1153836, “Effects of human immunodeficiency virus protease inhibitors on the intestinal absorption of tenofovir disoproxil fumarate in vitro” (Antimicrob Agents Chemother, 2007).
Values belong to the compound of their own block, whether it stands above or below them. Calls of active or inactive are those of the source. No cut-off for these calls is given here.

Columns and labels:
Homo sapiens [1] = organism: Homo sapiens; experiment: Inhibition of esterase mediated-hydrolysis of tenofovir disoproxil fumarate in human intestinal sub cellular fraction S9 at 2 uM after 30 mins
Method in brief: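 Reactions were stopped at 30 and 60 min with 67% acetonitrile, and TDF was measured by LC/MS/MS. Degradation rate came from a single-exponential fit, expressed as percent inhibition versus DMSO. Duplicates; three to six independent experiments.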

[2] = molecular target: ATP-dependent translocase ABCB1 (Homo sapiens, UniProt P08183); experiment: Inhibition of human MDR1-dependent accumulation of calcein-AM expressed in MDCK2 cells; format: cell-based, MDCK-II; conditions: for Activity: human, mdck-ii
ATP-dependent translocase ABCB1, sequence (P08183 whole entry): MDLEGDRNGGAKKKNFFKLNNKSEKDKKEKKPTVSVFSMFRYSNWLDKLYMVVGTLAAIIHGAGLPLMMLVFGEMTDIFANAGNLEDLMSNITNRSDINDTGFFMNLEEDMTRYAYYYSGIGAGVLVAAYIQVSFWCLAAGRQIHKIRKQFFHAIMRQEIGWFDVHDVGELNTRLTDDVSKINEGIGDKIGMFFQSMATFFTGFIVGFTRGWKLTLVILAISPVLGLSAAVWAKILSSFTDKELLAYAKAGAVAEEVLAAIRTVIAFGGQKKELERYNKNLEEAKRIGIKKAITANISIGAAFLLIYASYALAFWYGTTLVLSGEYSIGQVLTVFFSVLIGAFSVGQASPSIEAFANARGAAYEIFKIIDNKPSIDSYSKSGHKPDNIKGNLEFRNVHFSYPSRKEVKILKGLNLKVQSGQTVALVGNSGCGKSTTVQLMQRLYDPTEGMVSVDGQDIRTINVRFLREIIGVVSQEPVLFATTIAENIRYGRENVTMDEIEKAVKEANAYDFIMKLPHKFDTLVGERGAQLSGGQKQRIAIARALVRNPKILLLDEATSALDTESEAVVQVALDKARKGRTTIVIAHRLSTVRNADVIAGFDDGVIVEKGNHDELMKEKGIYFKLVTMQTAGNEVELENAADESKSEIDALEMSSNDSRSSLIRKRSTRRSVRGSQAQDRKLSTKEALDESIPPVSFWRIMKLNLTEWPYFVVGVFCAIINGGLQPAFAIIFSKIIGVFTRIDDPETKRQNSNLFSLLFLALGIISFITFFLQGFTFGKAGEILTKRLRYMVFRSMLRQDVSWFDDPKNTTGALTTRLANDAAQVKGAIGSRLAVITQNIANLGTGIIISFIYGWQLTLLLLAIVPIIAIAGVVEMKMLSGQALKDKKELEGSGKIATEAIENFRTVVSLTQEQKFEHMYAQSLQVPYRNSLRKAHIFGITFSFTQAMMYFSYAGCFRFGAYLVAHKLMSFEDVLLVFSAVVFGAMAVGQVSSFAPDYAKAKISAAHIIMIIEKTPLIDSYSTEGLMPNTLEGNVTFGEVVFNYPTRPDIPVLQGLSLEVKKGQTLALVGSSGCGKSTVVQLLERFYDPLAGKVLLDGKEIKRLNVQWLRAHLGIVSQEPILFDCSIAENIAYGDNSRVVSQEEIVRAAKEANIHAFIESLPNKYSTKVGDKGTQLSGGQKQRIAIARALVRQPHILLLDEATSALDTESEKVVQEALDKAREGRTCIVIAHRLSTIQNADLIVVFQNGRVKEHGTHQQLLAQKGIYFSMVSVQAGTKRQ
Method in brief: (§1)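 Parental and MDR1-transfected MDCKII cells received calcein-AM together with PI (seven twofold dilutions from 50 µM, no serum proteins). Intracellular calcein fluorescence was read in a 96-well format. Percent increase in fluorescence was fitted to a hyperbolic curve for IC50. Duplicates; 3–10 independent assays.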

Homo sapiens [3] = experiment: Effect on tenofovir disoproxil fumarate metabolism in ritonavir booster drug treated healthy human assessed as change in plasma Cmax of tenofovir at 1000 mg, po, BID co-administered with 300 mg once daily dose of tenofovir disoproxil fumarate; format: ADME, organism-based; conditions: in vivo
Caco-2 [4] = experiment: Increase in P-glycoprotein-mediated tenofovir disoproxil fumarate permeation from apical to basolateral side of human Caco-2 cells at 20 uM; format: cell-based
Method in brief: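 Caco-2 monolayers were preincubated 30 min with 20 µM PI in transport buffer, then given fresh buffer with inhibitor plus TDF on the apical side. […] Duplicates; mean ± SD of three independent experiments.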

Homo sapiens [5] = experiment: Effect on tenofovir disoproxil fumarate metabolism in ritonavir booster drug treated healthy human assessed as change in plasma Cmin of tenofovir at 1000 mg, po, BID co-administered with 300 mg once daily dose of tenofovir disoproxil fumarate; format: ADME, organism-based; conditions: in vivo
Homo sapiens [6] = experiment: Effect on tenofovir disoproxil fumarate metabolism in ritonavir booster drug treated healthy human assessed as change in plasma AUC of tenofovir at 1000 mg, po, BID co-administered with 300 mg once daily dose of tenofovir disoproxil fumarate; format: ADME, organism-based; conditions: in vivo
[7] = molecular target: T1, MDR1 (ABCB1, P-glycoprotein) (Homo sapiens, UniProt P08183); experiment: Inhibition of human MDR1-dependent accumulation of calcein-AM expressed in MDCK2 cells at 50 uM; format: cell-based, MDCK-II; set-up: activity at 50 µM: scale not given: the % may be the effect or the level left; conditions: MDCK2 cells expressing human MDR1, probe calcein-AM; method in brief: as §1
T1 sequence (P08183 whole entry): as above

Homo sapiens [8] = experiment: Effect on tenofovir disoproxil fumarate metabolism in ritonavir booster drug treated healthy human assessed as change in plasma Cmax of tenofovir at 300 mg, po, BID co-administered with 300 mg once daily dose of tenofovir disoproxil fumarate; format: ADME, organism-based; conditions: in vivo
Homo sapiens [9] = experiment: Effect on tenofovir disoproxil fumarate metabolism in ritonavir booster drug treated healthy human assessed as change in plasma AUC of tenofovir at 300 mg, po, BID co-administered with 300 mg once daily dose of tenofovir disoproxil fumarate; format: ADME, organism-based; conditions: in vivo
Homo sapiens [10] = experiment: Effect on tenofovir disoproxil fumarate metabolism in ritonavir booster drug treated healthy human assessed as change in plasma Cmin of tenofovir at 300 mg, po, BID co-administered with 300 mg once daily dose of tenofovir disoproxil fumarate; format: ADME, organism-based; conditions: in vivo
Homo sapiens [11] = experiment: Effect on tenofovir disoproxil fumarate metabolism in ritonavir booster drug treated healthy human assessed as change in plasma Cmax of tenofovir at 750 mg, po, BID co-administered with 300 mg once daily dose of tenofovir disoproxil fumarate; format: ADME, organism-based; conditions: in vivo
Homo sapiens [12] = experiment: Effect on tenofovir disoproxil fumarate metabolism in ritonavir booster drug treated healthy human assessed as change in plasma Cmax of tenofovir at 500 mg, po, BID co-administered with 300 mg once daily dose of tenofovir disoproxil fumarate; format: ADME, organism-based; conditions: in vivo
Homo sapiens [13] = experiment: Effect on tenofovir disoproxil fumarate metabolism in ritonavir booster drug treated healthy human assessed as change in plasma Cmax of tenofovir at 800 mg, po, TID co-administered with 300 mg once daily dose of tenofovir disoproxil fumarate; format: ADME, organism-based; conditions: in vivo
Homo sapiens [14] = experiment: Effect on tenofovir disoproxil fumarate metabolism in ritonavir booster drug treated healthy human assessed as change in plasma Cmin of tenofovir at 1250 mg, po, BID co-administered with 300 mg once daily dose of tenofovir disoproxil fumarate; format: ADME, organism-based; conditions: in vivo
[15] = molecular target: T1, MDR1 (ABCB1, P-glycoprotein); experiment: Inhibition of human MDR1-dependent accumulation of calcein-AM expressed in MDCK2 cells at 20 uM; format: cell-based, MDCK-II; conditions: MDCK2 cells expressing human MDR1, probe calcein-AM
Homo sapiens [16] = experiment: Effect on tenofovir disoproxil fumarate metabolism in ritonavir booster drug treated healthy human assessed as change in plasma AUC of tenofovir at 300 mg, po, QD co-administered with 300 mg once daily dose of tenofovir disoproxil fumarate; format: ADME, organism-based; conditions: in vivo
Homo sapiens [17] = experiment: Effect on tenofovir disoproxil fumarate metabolism in ritonavir booster drug treated healthy human assessed as change in plasma Cmax of tenofovir at 300 mg, po, QD co-administered with 300 mg once daily dose of tenofovir disoproxil fumarate; format: ADME, organism-based; conditions: in vivo
Homo sapiens [18] = experiment: Effect on tenofovir disoproxil fumarate metabolism in ritonavir booster drug treated healthy human assessed as change in plasma Cmin of tenofovir at 300 mg, po, QD co-administered with 300 mg once daily dose of tenofovir disoproxil fumarate; format: ADME, organism-based; conditions: in vivo
Homo sapiens [19] = experiment: Effect on tenofovir disoproxil fumarate metabolism in ritonavir booster drug treated healthy human assessed as change in plasma Cmin of tenofovir at 1400 mg, po, BID co-administered with 300 mg once daily dose of tenofovir disoproxil fumarate; format: ADME, organism-based; conditions: in vivo
Homo sapiens [20] = experiment: Effect on tenofovir disoproxil fumarate metabolism in ritonavir booster drug treated healthy human assessed as change in plasma Cmax of tenofovir at 1400 mg, po, BID co-administered with 300 mg once daily dose of tenofovir disoproxil fumarate; format: ADME, organism-based; conditions: in vivo
Homo sapiens [21] = experiment: Effect on tenofovir disoproxil fumarate metabolism in ritonavir booster drug treated healthy human assessed as change in plasma AUC of tenofovir at 1400 mg, po, BID co-administered with 300 mg once daily dose of tenofovir disoproxil fumarate; format: ADME, organism-based; conditions: in vivo
Homo sapiens [22] = experiment: Effect on tenofovir disoproxil fumarate metabolism in ritonavir booster drug treated healthy human assessed as change in plasma Cmax of tenofovir at 700 mg, po, BID co-administered with 300 mg once daily dose of tenofovir disoproxil fumarate; format: ADME, organism-based; conditions: in vivo
Homo sapiens [23] = experiment: Effect on tenofovir disoproxil fumarate metabolism in ritonavir booster drug treated HIV infected patient assessed as change in plasma AUC of tenofovir at 400 mg, po, BID co-administered with 300 mg once daily dose of tenofovir disoproxil fumarate; format: ADME, organism-based; conditions: in vivo
Caco-2 [24] = experiment: Increase in P-glycoprotein-mediated forward permeation of tenofovir disoproxil fumarate in human Caco-2 cells at 2 uM; format: cell-based
Homo sapiens [25] = experiment: Effect on tenofovir disoproxil fumarate metabolism in HIV infected patient assessed as change in plasma Cmax of tenofovir at 400 mg, po, BID co-administered with 300 mg once daily dose of tenofovir disoproxil fumarate; format: ADME, organism-based; conditions: in vivo
Homo sapiens [26] = experiment: Effect on tenofovir disoproxil fumarate metabolism in HIV infected patient assessed as change in plasma Cmin of tenofovir at 400 mg, po, BID co-administered with 300 mg once daily dose of tenofovir disoproxil fumarate; format: ADME, organism-based; conditions: in vivo
Homo sapiens [27] = organism: Homo sapiens; experiment: Inhibition of esterase mediated-hydrolysis of tenofovir disoproxil fumarate in human intestinal sub cellular fraction S9 assessed as rate of tenofovir disoproxil fumarate degradation at 50 uM after 30 mins
Method in brief: (§2)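 Human intestinal S9 at 1 mg/ml protein; TDF 2 µM incubated with or without inhibitor (10, 50 or 100 µM) at 37°C in duplicate. Reactions were stopped at 30 and 60 min with 67% acetonitrile, protein removed by centrifugation, and TDF measured by LC/MS/MS. The degradation rate came from a single-exponential-decay fit.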

Homo sapiens [28] = organism: Homo sapiens; experiment: Inhibition of esterase mediated-hydrolysis of tenofovir disoproxil fumarate in human intestinal sub cellular fraction S9 assessed as rate of tenofovir disoproxil fumarate degradation at 10 uM after 30 mins; method in brief: as §2
Caco-2 [29] = experiment: Ratio of permeability from basolateral to apical side over apical to basolateral side in human Caco-2 cells at 1000 uM; format: ADME, cell-based; conditions: caco-2, 1000 µM
Method in brief: (§3)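 Confluent Caco-2 monolayers dosed with TDF (1–1,000 µM) on the apical or basolateral side at 37°C, 5% CO2. […] Efflux ratio = B-to-A Papp / A-to-B Papp. Two independent experiments in duplicate.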

Caco-2 [30] = experiment: Increase in P-glycoprotein-mediated forward permeation of tenofovir disoproxil fumarate in human Caco-2 cells at 10 uM; format: cell-based
Caco-2 [31] = experiment: Ratio of permeability from basolateral to apical side over apical to basolateral side in human Caco-2 cells at 1 uM; format: ADME, cell-based; conditions: caco-2, 1 µM; method in brief: as §3
Homo sapiens [32] = organism: Homo sapiens; experiment: Inhibition of esterase mediated-hydrolysis of tenofovir disoproxil fumarate in human intestinal sub cellular fraction S9 assessed as rate of tenofovir disoproxil fumarate degradation at 100 uM after 30 mins; method in brief: as §2

Activity (Homo sapiens [1]): Active
Activity [2]: Dose-dependent effect
Activity (Homo sapiens [3]): 15%
Activity (Homo sapiens [5]): 23%
Activity (Homo sapiens [6]): 14%
SMILES: CC(C)(C)NC(=O)[C@@H]1C[C@@H]2CCCC[C@@H]2CN1C[C@@H](O)[C@H](Cc1ccccc1)NC(=O)[C@H](CC(N)=O)NC(=O)c1ccc2ccccc2n1
Activity (Caco-2 [4]): Active

Activity (Homo sapiens [1]): Active
inhibition at 50 µM [7]: ≤ 25%
SMILES: CC(C)CN(C[C@@H](O)[C@H](Cc1ccccc1)NC(=O)O[C@H]1CCOC1)S(=O)(=O)c1ccc(N)cc1

inhibition (Homo sapiens [1]): < 40%
Activity (Homo sapiens [8]): 24%
IC50 [2]: > 100 µM
Activity (Homo sapiens [9]): 22%
activity at 50 µM ([7]; read-out: Activity): 15%
Activity (Homo sapiens [10]): 37%
SMILES: CC(C)CN(C[C@@H](O)[C@H](Cc1ccccc1)NC(=O)O[C@H]1CO[C@H]2OCC[C@H]21)S(=O)(=O)c1ccc(N)cc1

Activity (Homo sapiens [11]): -38%
Activity (Homo sapiens [12]): -23%
SMILES: CCC[C@@]1(CCc2ccccc2)CC(O)=C([C@H](CC)c2cccc(NS(=O)(=O)c3ccc(C(F)(F)F)cn3)c2)C(=O)O1

inhibition (Homo sapiens [1]): < 40%
inhibition at 50 µM [7]: ≤ 25%
Activity (Homo sapiens [13]): 14%
SMILES: CC(C)(C)NC(=O)[C@@H]1CN(Cc2cccnc2)CCN1C[C@@H](O)C[C@@H](Cc1ccccc1)C(=O)N[C@H]1c2ccccc2C[C@H]1O.O

Activity (Homo sapiens [1]): Active
Activity (Homo sapiens [14]): 9%
Activity [2]: Dose-dependent effect
inhibition at 20 µM [15]: 50%
SMILES: Cc1c(O)cccc1C(=O)N[C@@H](CSc1ccccc1)[C@H](O)CN1C[C@H]2CCCC[C@H]2C[C@H]1C(=O)NC(C)(C)C

Activity (Homo sapiens [1]): Active
SMILES: CC(C)c1nc(CN(C)C(=O)N[C@H](C(=O)N[C@@H](Cc2ccccc2)C[C@H](O)[C@H](Cc2ccccc2)NC(=O)OCc2cncs2)C(C)C)cs1
Activity (Caco-2 [4]): Active

Activity (Homo sapiens [16]): 37%
Activity (Homo sapiens [1]): Active
Activity (Homo sapiens [17]): 34%
IC50 [2]: 67.8 µM
Activity [2]: Dose-dependent effect
Activity (Homo sapiens [18]): 29%
SMILES: COC(=O)N[C@H](C(=O)N[C@@H](Cc1ccccc1)[C@@H](O)CN(Cc1ccc(-c2ccccn2)cc1)NC(=O)[C@@H](NC(=O)OC)C(C)(C)C)C(C)(C)C [ATAZANAVIR]
Activity (Caco-2 [4]): Active

inhibition (Homo sapiens [1]): Active
Activity (Homo sapiens [8]): 24%
IC50 [2]: 24.1 µM
Activity [2]: Dose-dependent effect
Activity (Homo sapiens [9]): 32%
inhibition at 20 µM [15]: 50%
SMILES: Cc1nc(COc2ccc(C[C@H](NC(=O)O[C@H]3CO[C@H]4OCC[C@H]43)[C@H](O)CN(CC(C)C)S(=O)(=O)c3ccc4c(c3)OCO4)cc2)cs1 [BRECANAVIR]

Activity (Homo sapiens [19]): -12%
Activity (Homo sapiens [20]): -25%
Activity (Homo sapiens [21]): -15%
Activity (Homo sapiens [22]): -18%
SMILES: CC(C)CN(C[C@@H](OP(=O)(O)O)[C@H](Cc1ccccc1)NC(=O)O[C@H]1CCOC1)S(=O)(=O)c1ccc(N)cc1 [FOSAMPRENAVIR]

Activity (Homo sapiens [23]): 32%
Activity (Homo sapiens [1]): Active
Activity [2]: Dose-dependent effect
inhibition at 20 µM [15]: 50%
Activity (Homo sapiens [25]): 15%
Activity (Homo sapiens [26]): 51%
SMILES: Cc1cccc(C)c1OCC(=O)N[C@@H](Cc1ccccc1)[C@@H](O)C[C@H](Cc1ccccc1)NC(=O)[C@H](C(C)C)N1CCCNC1=O [LOPINAVIR]
Activity (Caco-2 [4]): Active
Activity (Caco-2 [24]): 100%

SMILES: CC(C)OC(=O)OCOP(=O)(CO[C@H](C)Cn1cnc2c(N)ncnc21)OCOC(=O)OC(C)C.O=C(O)/C=C/C(=O)O [TENOFOVIR DISOPROXIL FUMARATE]
Activity (Homo sapiens [27]): 0.016 min⁻¹
Activity (Homo sapiens [28]): 0.021 min⁻¹
Ratio (Caco-2 [29]): 2.6
fold change (FC) (Caco-2 [30]): 1.4
Ratio (Caco-2 [31]): 25
fold change (FC) (Caco-2 [24]): 2.5
Activity (Homo sapiens [32]): 0.012 min⁻¹
